Activity data for 7 compounds are collected here from ChEMBL document CHEMBL1122624, “Activity of novel aminocannabinoids in baboons” (J Med Chem, 1984).

Holding throughout (type): functional, organism-based
Assay [1] has as its system Cercopithecidae. As to the kind of experiment: Psychotropic effects in Baboons at a dose 2.0 mg/kg; - = no change. More on the design: dose 2 mg/kg. A digest of the protocol:
(§1)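 Male or female baboons were given a single injection, with two animals per dose level. The same animals received the solvent alone 1 week later. Behaviour was scored by observation, including yawning, body scratching, motor activity, ptosis, posture and responsiveness.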

The subject of assay [2] is Cercopithecidae. The assay is described as follows: Induction of yawning and scratching was determined in Baboons at a dose 10.0 mg/kg; present. More on the design: dose 10 mg/kg. A digest of the protocol: as §1
For assay [3], the system named is Cercopithecidae. The assay is described as follows: Induction of yawning and scratching was determined in Baboons at a dose 5.0 mg/kg; present. Also noted: dose 5 mg/kg. In short, it runs like this:
as §1

Assay [4] deals with Cercopithecidae. The assay is described as follows: Induction of yawning and scratching was determined in Baboons at a dose 2.0 mg/kg; present. Also noted: dose 2 mg/kg. In short, it runs like this: as §1
For assay [5], the system named is Cercopithecidae. As to the kind of experiment: Psychotropic effects in Baboons at a dose 5.0 mg/kg; - = no change. Also noted: dose 5 mg/kg. In short, it runs like this: as §1
Assay [6] deals with Cercopithecidae. As to the kind of experiment: Psychotropic effects in baboons at a dose 10.0 mg/kg; +/- = tranquility. More on the design: dose 10 mg/kg. In short, it runs like this:
as §1

The test system of assay [7] is Cercopithecidae. As to the kind of experiment: Psychotropic effects in Baboons at a dose 10.0 mg/kg; - = no change. Also noted: dose 10 mg/kg. A digest of the protocol:
as §1

Assay [8] relates to Cercopithecidae. As to the kind of experiment: Induction of yawning and scratching was determined in Baboons at a dose 10.0 mg/kg; absent. Also noted: dose 10 mg/kg. A digest of the protocol:
as §1

Assay [9] deals with Cercopithecidae. As to the kind of experiment: Induction of yawning and scratching was determined in Baboons at a dose 5.0 mg/kg; absent. Also noted: dose 5 mg/kg. A digest of the protocol: as §1
Assay [10] deals with Cercopithecidae. As to the kind of experiment: Induction of yawning and scratching was determined in Baboons at a dose 2.0 mg/kg; absent. Also noted: dose 2 mg/kg. A digest of the protocol:
as §1

Assay [11] has as its system Cercopithecidae. As to the kind of experiment: Psychotropic effects in Baboons at a dose 5.0 mg/kg; +/- = tranquility. More on the design: dose 5 mg/kg. A digest of the protocol:
as §1

Assay [12] has as its system Cercopithecidae. The assay is described as follows: Psychotropic effects in baboons at a dose 10.0 mg/kg;+/- = tranquility. More on the design: dose 10 mg/kg. A digest of the protocol: as §1
Assay [13] has as its system Cercopithecidae. The assay is described as follows: Induction of yawning and scratching was determined in Baboons at a dose 4.0 mg/kg; absent. More on the design: dose 4 mg/kg. In short, it runs like this:
as §1

Assay [14] has as its system Cercopithecidae. The assay is described as follows: Psychotropic effects in Baboons at a dose 4.0 mg/kg; - = no change. More on the design: dose 4 mg/kg. A digest of the protocol:
as §1

Assay [15] deals with Cercopithecidae. The assay is described as follows: Induction of yawning and scratching was determined in Baboons at a dose 0.1 mg/kg; absent. More on the design: dose 0.1 mg/kg. A digest of the protocol:
as §1

The test system of assay [16] is Cercopithecidae. The assay is described as follows: Induction of yawning and scratching was determined in Baboons at a dose 0.5 mg/kg; absent. More on the design: dose 0.5 mg/kg. In short, it runs like this:
as §1

Assay [17] has as its system Cercopithecidae. The assay is described as follows: Induction of yawning and scratching was determined in Baboons at a dose 1.0 mg/kg; absent. Also noted: dose 1 mg/kg. In short, it runs like this: as §1
In assay [18] the test system is Cercopithecidae. The assay is described as follows: Psychotropic effects in Baboons at a dose 0.5 mg/kg; ++ = stupor, ataxia, suppression of motor activity, full ptosis, typical crouched posture (thinker position) kept for up to 3 h. Also noted: dose 0.5 mg/kg. A digest of the protocol:
as §1

For assay [19], the system named is Cercopithecidae. As to the kind of experiment: Psychotropic effects in Baboons at a dose 1.0 mg/kg; +++ = severe stupor and ataxia, full ptosis, immobility, crouched posture lasting for more than 3 h, and absence of reaction to external stimuli. Also noted: dose 1 mg/kg. A digest of the protocol: as §1
Assay [20] has as its system Cercopithecidae. As to the kind of experiment: Psychotropic effects in Baboons at a dose 0.1 mg/kg; +/- = tranquility. Also noted: dose 0.1 mg/kg. A digest of the protocol: as §1
In assay [21] the test system is Cercopithecidae. The assay is described as follows: Psychotropic effects in Baboons at a dose 2.0 mg/kg; + = drowsiness, decreased motor activity, occasional partial ptosis, occasional head drop. Also noted: dose 2 mg/kg. A digest of the protocol: as §1
The subject of assay [22] is Cercopithecidae. As to the kind of experiment: Psychotropic effects in Baboons at a dose 1.0 mg/kg; - = no change. Also noted: dose 1 mg/kg. In short, it runs like this: as §1
For assay [23], the system named is Cercopithecidae. The assay is described as follows: Psychotropic effects in Baboons at a dose 0.1 mg/kg; ++ = stupor, ataxia, suppression of motor activity, full ptosis, typical crouched posture (thinker position) kept for up to 3 h. More on the design: dose 0.1 mg/kg. A digest of the protocol: as §1
The test system of assay [24] is Cercopithecidae. As to the kind of experiment: Psychotropic effects in Baboons at a dose 0.05 mg/kg; + = drowsiness, decreased motor activity, occasional partial ptosis, occasional head drop. Also noted: dose 0.05 mg/kg. In short, it runs like this: as §1
Assay [25] concerns Cercopithecidae. As to the kind of experiment: Psychotropic effects in baboons at a dose 0.5 mg/kg; +++ = severe stupor and ataxia, full ptosis, immobility, crouched posture lasting for more than 3 h, and absence of reaction to external stimuli. More on the design: dose 0.5 mg/kg. A digest of the protocol:
as §1

The subject of assay [26] is Cercopithecidae. As to the kind of experiment: Induction of yawning and scratching was determined in Baboons at a dose 0.05 mg/kg; absent. More on the design: dose 0.05 mg/kg. In short, it runs like this: as §1

SMILES strings stand for the structures. Calls of active or inactive are those of the source. No cut-off for these calls is given here.

On to `CCCCCc1cc(O)c2c(c1)OC(C)(C)[C@@H]1CC[C@H](CNC)CC21` (stereo partly drawn), for which the outcome with Cercopithecidae [1] and in the assay on Cercopithecidae [5] was inactive. Besides, the Activity entry in the assay with Cercopithecidae [2] was “present”; in the assay with Cercopithecidae [3] it was “present”; in the assay with Cercopithecidae [4], “present”; in the assay with Cercopithecidae [6], “+/-”.
`CCCCCc1cc(O)c2c(c1)OC(C)(C)[C@@H]1CC[C@H](CN(C)C)CC21` (stereo partly drawn): the result in the assay with Cercopithecidae [1], with Cercopithecidae [7] and in the assay with Cercopithecidae [5] was inactive. Further, the Activity result with Cercopithecidae [2], with Cercopithecidae [3] and with Cercopithecidae [4] was “present” each time.
Consider `CCCCCc1cc(O)c2c(c1)OC(C)(C)[C@@H]1CCC(CNC)CC21` (stereo partly drawn), for which the result in the assay on Cercopithecidae [1], in the assay with Cercopithecidae [8], with Cercopithecidae [9] and with Cercopithecidae [10] was inactive. The Activity entry with Cercopithecidae [11] and with Cercopithecidae [12] was “+/-” throughout.
On to `CCCCCc1cc(O)c2c(c1)OC(C)(C)[C@@H]1CCC(CN(C)C)CC21` (stereo partly drawn), for which the result with Cercopithecidae [1], with Cercopithecidae [13], with Cercopithecidae [10] and with Cercopithecidae [14] was inactive.
For the compound `CCCCCc1cc(O)c2c(c1)OC(C)(C)[C@@H]1CC[C@@H](C)CC21` (stereo partly drawn), the result in the assay with Cercopithecidae [15], in the assay with Cercopithecidae [16] and in the assay with Cercopithecidae [17] was inactive. In addition, the Activity result in the assay on Cercopithecidae [18] was “severe stupor and ataxia, full ptosis, immobility, crouched posture lasting for more than 3 h, and absence of reaction to external stimuli”; in the assay with Cercopithecidae [19] it was “severe stupor and ataxia, full ptosis, immobility, crouched posture lasting for more than 3 h, and absence of reaction to external stimuli”; in the assay on Cercopithecidae [20] it was “+/-”.
Consider `CCCCCc1cc(O)c2c(c1)OC(C)(C)[C@@H]1CC[C@H](C)CC21` (stereo partly drawn), for which the Activity result in the assay on Cercopithecidae [21] was “drowsiness, decreased motor activity, occasional partial ptosis, occasional head drop”. The result with Cercopithecidae [17], in the assay with Cercopithecidae [10] and in the assay with Cercopithecidae [22] was inactive.
As for `CCCCCc1cc(O)c2c(c1)OC(C)(C)[C@@H]1CC=C(C)C[C@@H]21`, the result in the assay with Cercopithecidae [23] and in the assay with Cercopithecidae [25] was Active. For the same compound, the result with Cercopithecidae [15], with Cercopithecidae [16] and in the assay on Cercopithecidae [26] was inactive. Further, the Activity result in the assay on Cercopithecidae [24] was “Weak activity”.
